Data published in ChEMBL document CHEMBL5674880 (PLoS One, 2018).

Assays:
Format in all cases: functional, cell-based
A204 = assay: Antiproliferative activity against human A204 cells after 10 days; conditions: A204, 240 h
Outline: (§1)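 Tested as part of a 240-line cancer cell panel (Eurofins Oncopanel); all lines were mycoplasma-negative and STR-verified. Cells were exposed to a compound concentration series in 2D culture for 10 days. The highest concentration was 10 μM or 25 μM, depending on the inhibitor. Antiproliferative IC50 was derived from the mean of three biological replicates.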

A-375 = assay: Antiproliferative activity against human A-375 cells after 10 days; conditions: A-375, 240 h; outline: as §1
AU565 = assay: Antiproliferative activity against human AU565 cells after 10 days; conditions: AU565, 240 h; outline: as §1
[1] = Antiproliferative activity against human BC1 cells after 10 days; conditions: BC1, 240 h; outline: as §1
[2] = Antiproliferative activity against human SK-N-BE(2)-C cells after 10 days; conditions: 240 h
BFTC-905 = assay: Antiproliferative activity against human BFTC-905 cells after 10 days; conditions: BFTC-905, 240 h; outline: as §1
[3] = Antiproliferative activity against human C4-1 cells after 10 days; conditions: C4-1, 240 h; outline: as §1
CFPAC-1 = assay: Antiproliferative activity against human CFPAC-1 cells after 10 days; conditions: CFPAC-1, 240 h; outline: as §1
ChaGo-K-1 = assay: Antiproliferative activity against human ChaGo-K-1 cells after 10 days; conditions: ChaGo-K-1, 240 h
Outline: (§2)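 10-day 2D proliferation screen of a broad cancer cell panel (about 240 lines, Eurofins Oncopanel). All lines were mycoplasma negative and STR verified. Compounds were dosed up to a top concentration of 10 μM or 25 μM, depending on the inhibitor. Anti-proliferative IC50 values are the average of three biological replicates.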

CHP-212 = assay: Antiproliferative activity against human CHP-212 cells after 10 days; conditions: CHP-212, 240 h; outline: as §1
[4] = Antiproliferative activity against human CML-T1 cells after 10 days; conditions: CML-T1, 240 h; outline: as §1
COLO 201 = assay: Antiproliferative activity against human COLO201 cells after 10 days; conditions: COLO 201, 240 h; outline: as §2
COLO 205 = assay: Antiproliferative activity against human COLO 205 cells after 10 days; conditions: COLO 205, 240 h; outline: as §1
Daoy = assay: Antiproliferative activity against human Daoy cells after 10 days; conditions: 240 h; outline: as §2
G-401 = assay: Antiproliferative activity against human G-401 cells after 10 days; conditions: G-401, 240 h; outline: as §2
HCT-8 = assay: Antiproliferative activity against human HCT-8 cells after 10 days; conditions: HCT-8, 240 h; outline: as §2
HEC-1-A = assay: Antiproliferative activity against human HEC-1-A cells after 10 days; conditions: 240 h; outline: as §2
HEL 92.1.7 = assay: Antiproliferative activity against human HEL 92.1.7 cells after 10 days; conditions: HEL 92.1.7, 240 h; outline: as §2
HeLa = assay: Antiproliferative activity against human HeLa cells after 10 days; conditions: 240 h; outline: as §2
HT = assay: Antiproliferative activity against human HT cells after 10 days; conditions: 240 h; outline: as §2
HT-1080 = assay: Antiproliferative activity against human HT-1080 cells after 10 days; conditions: HT-1080, 240 h; outline: as §2
HT-3 = assay: Antiproliferative activity against human HT-3 cells after 10 days; conditions: HT-3, 240 h; outline: as §2
Jurkat = assay: Antiproliferative activity against human Jurkat cells after 10 days; conditions: 240 h
Outline: (§3)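 Broad cancer cell line panel (Eurofins Oncopanel, about 240 lines; mycoplasma negative, STR verified) grown in 2D culture and exposed to compound in a 10-day proliferation assay. The top concentration was 10 μM for the SMYD2 inhibitor series and 25 μM for the SMYD3 inhibitor. The proliferative IC50 is taken from concentration-response data, each value the mean of three biological replicates.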

K562 = assay: Antiproliferative activity against human K562 cells after 10 days; conditions: K562, 240 h; outline: as §3
[5] = tested on: KATO III stomach cancer cell line; assay: Antiproliferative activity against human KATO III cells after 10 days; conditions: 240 h; outline: as §3
L-428 = assay: Antiproliferative activity against human L-428 cells after 10 days; conditions: L-428, 240 h; outline: as §3
MC-IXC = assay: Antiproliferative activity against human MC-IXC cells after 10 days; conditions: 240 h; outline: as §3
MDA-MB-453 = assay: Antiproliferative activity against human MDA-MB-453 cells after 10 days; conditions: MDA-MB-453, 240 h
Outline: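 Cell lines run in the Eurofins Oncopanel broad cancer panel, all mycoplasma-negative and STR-verified. Cells were exposed to a compound concentration series in a 10-day proliferation assay, and an anti-proliferative IC50 was derived. Values are the mean of three biological replicates.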

MDA-MB-436 = assay: Antiproliferative activity against human MDA-MB-436 cells after 10 days; conditions: MDA-MB-436, 240 h; outline: as §3
MG-63 = assay: Antiproliferative activity against human MG-63 cells after 10 days; conditions: MG-63, 240 h; outline: as §3
MHH-PREB-1 = assay: Antiproliferative activity against human MHH-PREB-1 cells after 10 days; conditions: MHH-PREB-1, 240 h; outline: as §3
[6] = Antiproliferative activity against human MT-3 cells after 10 days; conditions: MT-3, 240 h; outline: as §3
MV4-11 = assay: Antiproliferative activity against human MV4-11 cells after 10 days; conditions: MV4-11, 240 h; outline: as §3
NCI-H596 = assay: Antiproliferative activity against human NCI-H596 cells after 10 days; conditions: NCI-H596, 240 h; outline: as §3
NCI-H661 = assay: Antiproliferative activity against human NCI-H661 cells after 10 days; conditions: NCI-H661, 240 h; outline: as §3
[7] = Antiproliferative activity against human OCUG-1 cells after 10 days; conditions: OCUG-1, 240 h; outline: as §3
OVCAR-3 = assay: Antiproliferative activity against human OVCAR-3 cells after 10 days; conditions: OVCAR-3, 240 h; outline: as §3
RKO = assay: Antiproliferative activity against human RKO cells after 10 days; conditions: 240 h; outline: as §3
RPMI-6666 = assay: Antiproliferative activity against human RPMI-6666 cells after 10 days; conditions: RPMI-6666, 240 h
SCC-4 = assay: Antiproliferative activity against human SCC-4 cells after 10 days; conditions: SCC-4, 240 h
SiHa = assay: Antiproliferative activity against human SiHa cells after 10 days; conditions: 240 h
SK-MES-1 = assay: Antiproliferative activity against human SK-MES-1 cells after 10 days; conditions: SK-MES-1, 240 h
SK-N-FI = assay: Antiproliferative activity against human SK-N-FI cells after 10 days; conditions: 240 h
SK-OV-3 = assay: Antiproliferative activity against human SK-OV-3 cells after 10 days; conditions: SK-OV-3, 240 h
SNU1 = assay: Antiproliferative activity against human SNU1 cells after 10 days; conditions: SNU1, 240 h
SNU-16 = assay: Antiproliferative activity against human SNU-16 cells after 10 days; conditions: SNU-16, 240 h
[8] = Antiproliferative activity against human SW579 cells after 10 days; conditions: SW579, 240 h
SW-620 = assay: Antiproliferative activity against human SW620 cells after 10 days; conditions: SW-620, 240 h
YAPC = assay: Antiproliferative activity against human YAPC cells after 10 days; conditions: 240 h

Cc1cn(CCN2CCN(c3ccccc3-c3cc(C#N)cc(C(=O)NCCCN4CCCC4)c3)CC2)c2ccccc12
IC50 (A204): 1.35 µM | IC50 (A-375): 1.91 µM | IC50 (AU565): 1.25 µM | IC50 [1]: 3.65 µM | IC50 [2]: 3.31 µM | IC50 (BFTC-905): 2.5 µM | IC50 [3]: 2.06 µM | IC50 (CFPAC-1): 1.48 µM | IC50 (ChaGo-K-1): 1.23 µM | IC50 (CHP-212): 2.1 µM | IC50 [4]: 1.1 µM | IC50 (COLO 201): 1.06 µM | IC50 (COLO 205): 0.944 µM | IC50 (Daoy): 3.67 µM | IC50 (G-401): 0.905 µM | IC50 (HCT-8): 2.52 µM | IC50 (HEC-1-A): 1.05 µM | IC50 (HEL 92.1.7): 3.53 µM | IC50 (HeLa): 2.96 µM | IC50 (HT): 1.93 µM | IC50 (HT-1080): 1.98 µM | IC50 (HT-3): 3.27 µM | IC50 (Jurkat): 0.925 µM | IC50 (K562): 3.21 µM | IC50 [5]: 1.39 µM | IC50 (L-428): 1.49 µM | IC50 (MC-IXC): 1.92 µM | IC50 (MDA-MB-453): 1.5 µM | IC50 (MDA-MB-436): 3.03 µM | IC50 (MG-63): 6.12 µM | IC50 (MHH-PREB-1): 1.06 µM | IC50 [6]: 1.24 µM | IC50 (MV4-11): 1.01 µM | IC50 (NCI-H596): 2.95 µM | IC50 (NCI-H661): 3.39 µM | IC50 [7]: 2.34 µM | IC50 (OVCAR-3): 3.95 µM | IC50 (RKO): 1.04 µM | IC50 (RPMI-6666): 2.91 µM | IC50 (SCC-4): 3.59 µM | IC50 (SiHa): 3.26 µM | IC50 (SK-MES-1): 1.18 µM | IC50 (SK-N-FI): 6.03 µM | IC50 (SK-OV-3): 2.95 µM | IC50 (SNU1): 1.19 µM | IC50 (SNU-16): 0.993 µM | IC50 [8]: 2.98 µM | IC50 (SW-620): 3.08 µM | IC50 (YAPC): 2.87 µM

O=C(NC1CN(Cc2cnn(Cc3ccccc3)c2)C1)c1cn(C2CC2)nn1
IC50 (A204): > 10 µM | IC50 (A-375): > 10 µM | IC50 (AU565): > 10 µM | IC50 [1]: > 10 µM | IC50 [2]: > 10 µM | IC50 (BFTC-905): > 10 µM | IC50 [3]: > 10 µM | IC50 (CFPAC-1): > 10 µM | IC50 (ChaGo-K-1): > 10 µM | IC50 (CHP-212): > 10 µM | IC50 [4]: > 10 µM | IC50 (COLO 201): > 10 µM | IC50 (COLO 205): > 10 µM | IC50 (Daoy): > 10 µM | IC50 (G-401): > 10 µM | IC50 (HCT-8): > 10 µM | IC50 (HEC-1-A): > 10 µM | IC50 (HEL 92.1.7): > 10 µM | IC50 (HeLa): > 10 µM | IC50 (HT): > 10 µM | IC50 (HT-1080): > 10 µM | IC50 (HT-3): > 10 µM | IC50 (Jurkat): > 10 µM | IC50 (K562): > 10 µM | IC50 [5]: > 10 µM | IC50 (L-428): 2.61 µM | IC50 (MC-IXC): > 10 µM | IC50 (MDA-MB-453): > 10 µM | IC50 (MDA-MB-436): > 10 µM | IC50 (MG-63): > 10 µM | IC50 (MHH-PREB-1): > 10 µM | IC50 [6]: > 10 µM | IC50 (MV4-11): > 10 µM | IC50 (NCI-H596): > 10 µM | IC50 (NCI-H661): > 10 µM | IC50 [7]: > 10 µM | IC50 (OVCAR-3): > 10 µM | IC50 (RKO): > 10 µM | IC50 (RPMI-6666): > 10 µM | IC50 (SCC-4): > 10 µM | IC50 (SiHa): > 10 µM | IC50 (SK-MES-1): > 10 µM | IC50 (SK-N-FI): > 10 µM | IC50 (SK-OV-3): > 10 µM | IC50 (SNU1): > 10 µM | IC50 (SNU-16): > 10 µM | IC50 [8]: > 10 µM | IC50 (SW-620): > 10 µM | IC50 (YAPC): > 10 µM
